Assay results from ChEMBL document CHEMBL4393674, “Synthesis, and evaluation of in vitro and in vivo anticancer activity of 14-substituted oridonin analogs: A novel and potent cell cycle arrest and apoptosis inducer through the p53-MDM2 pathway” (Eur J Med Chem, 2019).
Active and inactive are the calls of the source. No cut-off for these calls is given here.

Key:
HCT-116 [1] = test: Induction of cell cycle arrest in human HCT116 cells assessed as accumulation at S phase at 0.30 uM incubated for 24 hrs by propidium iodide-staining based flow cytometric analysis (reference value: 23.30%); format: functional
HCT-116 [2] = test: Potency index, ratio of IC50 for oridonin to IC50 for test compound for inhibition of human HCT116 cells incubated for 48 hrs by MTT assay; format: functional
Outline: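 HCT116 cells grown in RPMI 1640 with 10% heat-inactivated FBS and penicillin/streptomycin at 37℃, 5% CO2. Cells adhered 24 h, then were exposed 48 h to 0.3, 1, 3 and 10 µM compound, with DMSO as vehicle and oridonin run alongside. MTT (final 2 mg/mL) was added for 4 h, formazan dissolved in DMSO, and OD read at 492 nm. The index is oridonin IC50 divided by the compound's IC50.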

[3] = Toxicity in athymic nu/nu mouse xenografted with human HCT116 cells assessed as change in body weight at 25 mg/kg, ip administered once per day for 20 days and measured on day 21; format: organism-based; details: in vivo, 480 h
Outline: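 HCT116 cells were inoculated subcutaneously into nude mice, six animals per group. Mice received 25 mg/kg compound or vehicle solution. Body weight and tumour size were recorded every two days.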

HCT-116 [4] = test: Induction of apoptosis in human HCT116 cell assessed as increase in caspase3 protein expression level incubated for 24 hrs by Western blot analysis; format: functional, cell-based
HCT-116 [5] = test: Induction of apoptosis in human HCT116 cell assessed as live cells at 3 uM incubated for 24 hrs by annexin V/PI staining based flow cytometric analysis (reference value: 80.4%); format: functional
HCT-116 [6] = test: Induction of apoptosis in human HCT116 cell assessed as early apoptotic cells at 0.3 uM incubated for 24 hrs by annexin V/PI staining based flow cytometric analysis (reference value: 5.98%); format: functional
HCT-116 [7] = test: Inhibition of colony formation in human HCT116 cells assessed as reduction in size of colonies incubated for 7 days by crystal violet staining based assay; format: functional, cell-based
Outline: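 HCT116 cells were seeded at 600 per well in RPMI 1640 with 10% FBS. After 12 h the medium was refreshed and cells were treated with 0.03, 0.06 or 0.12 µM compound in DMSO, with DMSO alone as control, for 7 days. Cells were fixed in 4% paraformaldehyde (30 min) and stained with 0.1% crystal violet (15 min, room temperature). Colonies were aggregates of >50 cells, expressed as treated/untreated ratio, from ≥3 independent experiments.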

HCT-116 [8] = test: Induction of apoptosis in human HCT116 cell assessed as late apoptotic cells at 0.03 uM incubated for 24 hrs by annexin V/PI staining based flow cytometric analysis (reference value: 8.04%); format: functional
HCT-116 [9] = test: Induction of cell cycle arrest in human HCT116 cells assessed as accumulation at G1 phase at 0.30 uM incubated for 24 hrs by propidium iodide-staining based flow cytometric analysis (reference value: 64.90%); format: functional
HCT-116 [10] = test: Induction of apoptosis in human HCT116 cell assessed as increase in Bax protein expression level at => 0.10 uM incubated for 24 hrs by Western blot analysis; format: functional, cell-based
HCT-116 [11] = test: Induction of apoptosis in human HCT116 cell assessed as necrotic cells at 0.03 uM incubated for 24 hrs by annexin V/PI staining based flow cytometric analysis (reference value: 5.62%); format: functional
HCT-116 [12] = test: Induction of apoptotic morphological change in human HCT116 cells assessed as loss of original morphology at 0.03 to 1 uM incubated for 24 hrs by haematoxylin-eosin staining based microscopic method; format: functional, cell-based
Outline: (§1)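 HCT116 cells were plated in 6-well plates and held 24 h at 37℃. The medium was then replaced with medium containing 0.03, 0.1, 0.3 or 1.0 µM compound for 24 h. Cells were given conventional haematoxylin-eosin staining, and morphology was imaged under an optical microscope.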

HCT-116 [13] = test: Induction of apoptosis in human HCT116 cell assessed as increase in caspase3 protein expression level at 3 uM incubated for 24 hrs by Western blot analysis; format: functional, cell-based
HCT-116 [14] = test: Induction of apoptosis in human HCT116 cell assessed as live cells at 0.03 uM incubated for 24 hrs by annexin V/PI staining based flow cytometric analysis (reference value: 80.4%); format: functional
HCT-116 [15] = test: Induction of apoptosis in human HCT116 cell assessed as live cells at 0.1 uM incubated for 24 hrs by annexin V/PI staining based flow cytometric analysis (reference value: 80.4%); format: functional
HCT-116 [16] = test: Induction of apoptotic morphological change in human HCT116 cells assessed as cell lysis at 0.03 to 1 uM incubated for 24 hrs by haematoxylin-eosin staining based microscopic method; format: functional
Outline: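 HCT116 at 5×10^6 per well incubated 24 h at 37℃. Medium then replaced with medium containing 0.03, 0.1, 0.3 or 1.0 µM. After 24 h, cells stained by conventional haematoxylin-eosin and imaged by light microscopy to score apoptotic morphology.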

HCT-116 [17] = test: Induction of cell cycle arrest in human HCT116 cells assessed as accumulation at G2/M phase at 0.03 uM incubated for 24 hrs by propidium iodide-staining based flow cytometric analysis (reference value: 11.90%); format: functional
HCT-116 [18] = test: Induction of apoptotic morphological change in human HCT116 cells assessed as membrane shrinkage at 0.03 to 1 uM incubated for 24 hrs by haematoxylin-eosin staining based microscopic method; format: functional, cell-based; outline: as §1
HCT-116 [19] = test: Induction of cell cycle arrest in human HCT116 cells assessed as accumulation at G2/M phase at 0.10 uM incubated for 24 hrs by propidium iodide-staining based flow cytometric analysis (reference value: 11.90%); format: functional
HCT-116 [20] = test: Induction of apoptosis in human HCT116 cell assessed as necrotic cells at 0.3 uM incubated for 24 hrs by annexin V/PI staining based flow cytometric analysis (reference value: 5.62%); format: functional
HCT-116 [21] = test: Induction in cell cycle arrest in human HCT116 cells assessed as inhibition in cyclin B1 protein expression level incubated for 24 hrs by Western blot analysis; format: functional, cell-based
HCT-116 [22] = test: Induction of apoptosis in human HCT116 cell assessed as late apoptotic cells at 1 uM incubated for 24 hrs by annexin V/PI staining based flow cytometric analysis (reference value: 8.04%); format: functional
HCT-116 [23] = test: Induction of cell cycle arrest in human HCT116 cells assessed as accumulation at S phase at 1 uM incubated for 24 hrs by propidium iodide-staining based flow cytometric analysis (reference value: 23.30%); format: functional
HCT-116 [24] = test: Induction of apoptosis in human HCT116 cell assessed as increase in caspase9 protein expression level incubated for 24 hrs by Western blot analysis; format: functional, cell-based
HCT-116 [25] = test: Induction of cell cycle arrest in human HCT116 cells assessed as accumulation at S phase at 0.10 uM incubated for 24 hrs by propidium iodide-staining based flow cytometric analysis (reference value: 23.30%); format: functional
HCT-116 [26] = test: Potency index, ratio of IC50 for 5-Fu to IC50 for test compound for inhibition of human HCT116 cells incubated for 48 hrs by MTT assay; format: functional
Outline: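 Cells were grown in RPMI 1640 with 10% heat-inactivated FBS and penicillin/streptomycin at 37℃, 5% CO2. They were seeded for exponential growth, allowed to adhere 24 h, then exposed 48 h to 0.3, 1, 3 and 10 µM or DMSO. MTT was added (final 2 mg/mL) for 4 h, formazan was dissolved in DMSO, and OD was read at 492 nm. Potency and selectivity indices are ratios of these IC50 values, with L02 normal liver cells as reference for selectivity.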

C=C1C(=O)[C@]23[C@H](OC(=O)c4cc5ccc(OC)cc5[nH]4)[C@H]1CC[C@H]2[C@@]12CO[C@]3(O)[C@@H](O)[C@@H]1C(C)(C)CC[C@@H]2O
Activity (HCT-116 [1]): 26.79%
Ratio IC50 (HCT-116 [2]): 43
Activity [3]: Toxic
Activity (HCT-116 [4]): Dose-dependent effect
Activity (HCT-116 [5]): 4.6%
Activity (HCT-116 [6]): 17.5%
inhibition (HCT-116 [7]): Dose-dependent effect
Activity (HCT-116 [8]): 10.3%
Activity (HCT-116 [9]): 39.7%
Activity (HCT-116 [10]): Active
Activity (HCT-116 [11]): 1.41%
Activity (HCT-116 [12]): Active
Activity (HCT-116 [13]): Active
Activity (HCT-116 [14]): 81.7%
Activity (HCT-116 [15]): 76.7%
Activity (HCT-116 [16]): Active
Activity (HCT-116 [17]): 22.98%
Activity (HCT-116 [18]): Active
Activity (HCT-116 [19]): 29.48%
Activity (HCT-116 [20]): 3.36%
inhibition (HCT-116 [21]): Dose-dependent effect
Activity (HCT-116 [22]): 49.5%
Activity (HCT-116 [23]): 29.92%
Activity (HCT-116 [24]): Dose-dependent effect
Activity (HCT-116 [25]): 24.18%
Ratio IC50 (HCT-116 [26]): 155
